ChEMBL document CHEMBL4393700, “Novel resveratrol-based flavonol derivatives: Synthesis and anti-inflammatory activity in vitro and in vivo” (Eur J Med Chem, 2019)
Calls of active or inactive are those of the source. The rule behind the calls is not given here.

Assays:
[1] = system: RAW264.7; assay: Cytotoxicity against LPS-stimulated mouse RAW264.7 cells at 20 uM pretreated for 1 hr followed by LPS stimulation and measured after 24 hrs by MTT assay; conditions: raw264.7, 24 h
[2] = system: RAW264.7; assay: Antiinflammatory activity in mouse RAW264.7 cells assessed as inhibition of LPS-induced NO production at 10 uM pretreated for 1 hr followed by LPS stimulation and measured after 24 hrs by Griess reagent based assay; assay type: functional, cell-based
Procedure, shortened: (§1)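 RAW264.7 in DMEM/10% FBS with penicillin-streptomycin, 37 °C, 5% CO2; seeded 6×10^4 cells/well, grown 24 h, pretreated 1 h with test agent (10 µM screen; 10, 5, 2.5, 1.25, 0.625 µM for concentration series), then LPS 0.5 µg/mL for 24 h. Supernatant nitrite measured with Griess reagent.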

[3] = system: RAW264.7; assay: Antiinflammatory activity in mouse RAW264.7 cells assessed as reduction in LPS-induced NO production pretreated for 1 hr followed by LPS stimulation and measured after 24 hrs by Griess reagent based assay; assay type: functional, cell-based
Procedure, shortened: as §1

[4] = system: RAW264.7; assay: Antiinflammatory activity in mouse RAW264.7 cells assessed as reduction in LPS-induced IL-6 production pretreated for 1 hr followed by LPS stimulation and measured after 24 hrs by ELISA; assay type: functional, cell-based
Procedure, shortened: (§2)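 RAW264.7 seeded 6×10^4 cells/well, cultured 24 h; 1 h pretreatment at 10, 5, 2.5, 1.25 or 0.625 µM, then LPS 0.5 µg/mL for 24 h. IL-6 and TNF-α in conditioned medium quantified by ELISA.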

[5] = system: RAW264.7; assay: Antiinflammatory activity in mouse RAW264.7 cells assessed as reduction in LPS-induced TNF alpha production pretreated for 1 hr followed by LPS stimulation and measured after 24 hrs by ELISA; assay type: functional, cell-based
Procedure, shortened: as §2

[6] = system: RAW264.7; assay: Antiinflammatory activity in mouse RAW264.7 cells assessed as reduction in LPS-induced iNOS protein expression pretreated for 1 hr followed by LPS stimulation and measured after 24 hrs by Western blot analysis; assay type: functional, cell-based
Procedure, shortened: (§3)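 Western blot in RAW264.7: 1 h pretreatment at 0.5–2 µM, LPS 0.5 µg/mL for 24 h; lysis in RIPA with PMSF and phosphatase inhibitors on ice 30 min, 12% SDS-PAGE, PVDF, primary antibodies overnight at 4 °C, HRP secondary 1:5000 1 h at room temperature; iNOS and COX-2 against β-actin; three separate experiments.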

[7] = system: RAW264.7; assay: Effect on total JNK protein expression level in LPS-induced mouse RAW264.7 cells pretreated for 1 hr followed by LPS stimulation and measured after 30 mins by Western blot analysis; assay type: ADME, cell-based; conditions: raw264.7, 0.5 h
Procedure, shortened: (§4)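 RAW264.7 seeded 3×10^5 cells/well, 24 h; pretreated 1 h at 0.5, 1 or 2 µM, then LPS 0.5 µg/mL for 30 min. RIPA lysates (PMSF, phosphatase inhibitors) on 12% SDS-PAGE, PVDF; primary antibodies overnight 4 °C, HRP secondary 1:5000. Probed phospho/total ERK, JNK, p38, p-IκB, IκB, p-p65, p65, β-actin; three independent experiments.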

[8] = system: Mus musculus; assay: Protection against LPS-induced acute lung injury in C57/BL6 mouse assessed as survival rate at 10 to 20 mg/kg, ip pretreated for 30 mins followed by LPS challenge and measured at 24 hrs (reference value: 60%); assay type: functional
[9] = Toxicity in C57/BL6 mouse ALI model assessed as induction of lung edema at 20 mg/kg, ip measured after 48 hrs by H and E staining based histopathological analysis; assay type: organism-based; conditions: in vivo
Procedure, shortened: (§5)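 Mice given 20 mg/kg i.p. without LPS, compared with controls; lung sections stained with hematoxylin and eosin for edema, hemorrhage, inflammatory cell infiltration and alveolar structure.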

[10] = system: Mus musculus; assay: Antiinflammatory activity in C57/BL6 mouse ALI model assessed as reduction in LPS-induced pro-inflammatory alterations at 10 to 20 mg/kg, ip pretreated for 30 mins followed by LPS challenge and measured after 48 hrs by H and E staining based histopathological analysis; assay type: functional, organism-based
Procedure, shortened: (§6)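 Male C57BL/6 mice, 18~22 g, acclimatized one week; 40 randomly split into control, LPS, and two LPS groups pretreated i.p. (10 or 20 mg/kg) 30 min before LPS (methods: 20 mg/kg tail vein; legend: 5 mg/kg intratracheal). Saline i.p. to controls. Sacrificed 48 h after LPS; read-outs lung MPO, body weight, upper right lobe wet/dry ratio (dried at 60 °C until constant), H&E on paraformaldehyde-fixed paraffin sections.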

[11] = Toxicity in C57/BL6 mouse ALI model assessed as induction of alveolar hemorrhage at 20 mg/kg, ip measured after 48 hrs by H and E staining based histopathological analysis; assay type: organism-based; conditions: in vivo
Procedure, shortened: as §5

[12] = system: RAW264.7; assay: Inhibition of LPS-stimulated NFkappaB activation in mouse RAW264.7 cells assessed as reduction in IkappaB phosphorylation at 0.5 to 2 uM pretreated for 1 hr followed by LPS stimulation and measured after 30 mins by Western blot analysis; assay type: cell-based
Procedure, shortened: as §4

[13] = system: RAW264.7; assay: Inhibition of LPS-stimulated NFkappaB activation in mouse RAW264.7 cells assessed as reduction in LPS-induced IkappaB degradation at 0.5 to 2 uM pretreated for 1 hr followed by LPS stimulation and measured after 30 mins by Western blot analysis; assay type: cell-based
Procedure, shortened: as §4

[14] = system: RAW264.7; assay: Antiinflammatory activity in mouse RAW264.7 cells assessed as reduction in LPS-induced COX2 protein expression pretreated for 1 hr followed by LPS stimulation and measured after 24 hrs by Western blot analysis; assay type: functional, cell-based
Procedure, shortened: as §3

[15] = system: RAW264.7; assay: Inhibition of LPS-induced JNK phosphorylation in mouse RAW264.7 cells pretreated for 1 hr followed by LPS stimulation by Western blot analysis; assay type: cell-based
Procedure, shortened: as §4

[16] = system: Mus musculus; assay: Antiinflammatory activity in C57/BL6 mouse ALI model assessed as reduction in LPS-induced alveolar hemorrhage at 10 to 20 mg/kg, ip pretreated for 30 mins followed by LPS challenge and measured after 48 hrs by H and E staining based histopathological analysis; assay type: functional, organism-based
Procedure, shortened: as §6

[17] = system: Mus musculus; assay: Antiinflammatory activity in C57/BL6 mouse ALI model assessed as reduction in LPS-induced MPO level in lungs tissue at 10 to 20 mg/kg, ip pretreated for 30 mins followed by LPS challenge and measured after 48 hrs; assay type: functional, organism-based
Procedure, shortened: as §6

[18] = Toxicity in C57/BL6 mouse ALI model assessed as induction of inflammatory cell infiltration at 20 mg/kg, ip measured after 48 hrs by H and E staining based histopathological analysis; assay type: organism-based; conditions: in vivo
Procedure, shortened: as §5

[19] = Toxicity in C57/BL6 mouse ALI model assessed as mortality at 20 mg/kg, ip; assay type: organism-based; conditions: in vivo
Procedure, shortened: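 Mice were given the compound at 20 mg/kg ip as solutions, with no LPS challenge. They were observed against an untreated control group, and lung sections were then stained with H&E to look for inflammation, hemorrhage, edema and alveolar damage.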

[20] = system: RAW264.7; assay: Inhibition of LPS-stimulated NFkappaB activation in mouse RAW264.7 cells assessed as reduction in p65 phosphorylation at 0.5 to 2 uM pretreated for 1 hr followed by LPS stimulation and measured after 30 mins by Western blot analysis; assay type: cell-based
Procedure, shortened: as §4

[21] = Toxicity in C57/BL6 mouse ALI model assessed as induction of destruction of alveolar structure at 20 mg/kg, ip measured after 48 hrs by H and E staining based histopathological analysis; assay type: organism-based; conditions: in vivo
Procedure, shortened: as §5

[22] = system: Mus musculus; assay: Antiinflammatory activity in C57/BL6 mouse ALI model assessed as reduction in LPS-induced pulmonary edema by measuring lung wet/dry weight ratio at 10 to 20 mg/kg, ip pretreated for 30 mins followed by LPS challenge and measured after 48 hrs; assay type: functional, organism-based
Procedure, shortened: as §6

[23] = system: RAW264.7; assay: Effect on total p38 expression level in LPS-induced mouse RAW264.7 cells pretreated for 1 hr followed by LPS stimulation and measured after 30 mins by Western blot analysis; assay type: ADME, cell-based; conditions: raw264.7, 0.5 h
Procedure, shortened: as §4

[24] = system: Mus musculus; assay: Antiinflammatory activity in C57/BL6 mouse ALI model assessed as reduction in LPS-induced inflammatory cell infiltration at 10 to 20 mg/kg, ip pretreated for 30 mins followed by LPS challenge and measured after 48 hrs by H and E staining based histopathological analysis; assay type: functional, organism-based
Procedure, shortened: as §6

[25] = system: Mus musculus; assay: Protection against LPS-induced acute lung injury in C57/BL6 mouse assessed as survival rate at 20 mg/kg, ip pretreated for 30 mins followed by LPS challenge and measured after 48 hrs (reference value: 10%); assay type: functional
[26] = system: Mus musculus; assay: Effect on LPS-induced body weight loss in C57/BL6 mouse at 10 to 20 mg/kg, ip pretreated for 30 mins followed by LPS challenge; assay type: functional, organism-based
Procedure, shortened: as §6

[27] = system: RAW264.7; assay: Effect on total ERK expression level in LPS-induced mouse RAW264.7 cells pretreated for 1 hr followed by LPS stimulation and measured after 30 mins by Western blot analysis; assay type: ADME, cell-based; conditions: raw264.7, 0.5 h
Procedure, shortened: as §4

[28] = system: RAW264.7; assay: Antiinflammatory activity in mouse RAW264.7 cells assessed as reduction in LPS-induced TLR4 protein expression pretreated for 1 hr followed by LPS stimulation and measured after 30 mins by Western blot analysis; assay type: functional, cell-based
[29] = system: Mus musculus; assay: Antiinflammatory activity in C57/BL6 mouse ALI model assessed as reduction in LPS-induced destruction of alveolar structure at 10 to 20 mg/kg, ip pretreated for 30 mins followed by LPS challenge and measured after 48 hrs by H and E staining based histopathological analysis; assay type: functional, organism-based
Procedure, shortened: as §6

[30] = Toxicity in C57/BL6 mouse ALI model assessed as induction of pro-inflammatory alterations at 20 mg/kg, ip measured after 48 hrs by H and E staining based histopathological analysis; assay type: organism-based; conditions: in vivo
Procedure, shortened: as §5

[31] = system: Mus musculus; assay: Antiinflammatory activity in C57/BL6 mouse ALI model assessed as reduction in LPS-induced lung edema at 10 to 20 mg/kg, ip pretreated for 30 mins followed by LPS challenge and measured after 48 hrs by H and E staining based histopathological analysis; assay type: functional, organism-based
Procedure, shortened: as §6

## CCOc1ccc(/C=C/c2cc(OC)cc(OC)c2-c2oc3ccc(OC)cc3c(=O)c2O)cc1
[1]
  Activity: Non-Toxic

## COc1ccc(/C=C/c2cc(OC)cc(OC)c2-c2oc3ccc(OC)cc3c(=O)c2O)cc1
[2]
  inhibition: Active
[3]
  Activity: Dose-dependent effect
  IC50: 1780 nM
[4]
  Activity: Dose-dependent effect
  IC50: 2370 nM
[5]
  Activity: Dose-dependent effect
  IC50: 5000 nM

## COc1ccc(/C=C/c2cc(OC)cc(OC)c2-c2oc3cc(C)ccc3c(=O)c2O)cc1
[1]
  Activity: Non-Toxic

## Oc1ccc(/C=C/c2cc(O)cc(O)c2)cc1
[2]
  inhibition: Active

## Cc1ccc(-c2cc(C(F)(F)F)nn2-c2ccc(S(N)(=O)=O)cc2)cc1
[2]
  inhibition: Active

## COc1ccc(/C=C/c2cc(OC)cc(OC)c2-c2cc(=O)c3cc(OC)c(OC)cc3o2)cc1
[1]
  Activity: Non-Toxic

## COc1ccc(/C=C/c2cc(OC)cc(OC)c2-c2cc(=O)c3cc(F)ccc3o2)cc1
[2]
  inhibition: Active

## CCOc1ccc(/C=C/c2cc(OC)cc(OC)c2-c2cc(=O)c3cc(OC)ccc3o2)cc1
[1]
  Activity: Non-Toxic

## COc1ccc(/C=C/c2cc(OC)cc(OC)c2-c2oc3ccc(Br)cc3c(=O)c2O)cc1
[2]
  inhibition: Active

## COc1ccc(/C=C/c2cc(OC)cc(OC)c2-c2cc(=O)c3cc(OC)ccc3o2)cc1
[2]
  inhibition: Active

## CCOc1ccc(/C=C/c2cc(OC)cc(OC)c2-c2oc3ccccc3c(=O)c2O)cc1
[2]
  inhibition: Active

## COc1cc(/C=C/c2ccc(OCc3ccccc3)cc2)c(-c2cc(=O)c3cc(OC)ccc3o2)c(OC)c1
[1]
  Activity: Non-Toxic

## COc1cc(/C=C/c2ccc(OCc3ccccc3)cc2)c(-c2cc(=O)c3cc(Br)ccc3o2)c(OC)c1
[1]
  Activity: Non-Toxic

## COc1ccc(/C=C/c2cc(OC)cc(OC)c2-c2oc3ccc(F)cc3c(=O)c2O)cc1
[6]
  Activity: Dose-dependent effect
[7]
  Activity: Non-Toxic
[8]
  Activity: 90%
[9]
  Activity: Non-Toxic
[10]
  Activity: Active
[2]
  inhibition: Active
[11]
  Activity: Non-Toxic
[3]
  Activity: Dose-dependent effect
  IC50: 1350 nM
[12]
  inhibition: Active
[13]
  inhibition: Active
[14]
  Activity: Dose-dependent effect
[15]
  inhibition: inactive
[16]
  Activity: Active
[17]
  Activity: Active
[18]
  Activity: Non-Toxic
[19]
  Activity: Non-Toxic
[20]
  inhibition: Active
[4]
  Activity: Dose-dependent effect
  IC50: 1120 nM
[21]
  Activity: Non-Toxic
[22]
  Activity: Active
[5]
  Activity: Dose-dependent effect
  IC50: 1920 nM
[23]
  Activity: Non-Toxic
[24]
  Activity: Active
[25]
  Activity: 50%
[26]
  Activity: inactive
[27]
  Activity: Non-Toxic
[28]
  Activity: Dose-dependent effect
[29]
  Activity: Active
[30]
  Activity: Non-Toxic
[31]
  Activity: Active

## COc1ccc(/C=C/c2cc(OC)cc(OC)c2-c2oc3ccc(Cl)cc3c(=O)c2O)cc1
[2]
  inhibition: Active
[3]
  Activity: Dose-dependent effect
  IC50: 4830 nM
[4]
  Activity: Dose-dependent effect
  IC50: 5060 nM
[5]
  Activity: Dose-dependent effect
  IC50: 7340 nM
